Source: ChEMBL document CHEMBL3244081, “Potential antitumor agents. 31. Quantitative structure-activity relationships for the antileukemic bis(guanylhydrazones)” (1979)

System: L1210
Test: Anti-leukemic activity against mouse L1210 cells allografted in ip dosed DBA2 mouse assessed as increase in host lifespan administered qd for 1 to 4 days
Type: functional
In the case of `N=C(N)N/N=C/c1ccc(NC(=O)Nc2ccc(/C=N/NC(=N)N)cc2)cc1`, the “log(activity)” value is reported as 2.08. With `C/C(=N\NC(=N)N)c1cccc(NC(=O)Nc2cccc(/C(C)=N/NC(=N)N)c2)c1` the “log(activity)” value was 2.1. With `Cl.N=C(N)N/N=C/c1ccc(/C=N/NC(=N)N)cc1` the “log(activity)” value was 1.84. With `N=C(N)N/N=C/C/C=N/NC(=N)N` the “log(activity)” value was under 1.4. In the case of `N=C(N)c1ccc(/C=C/c2ccc(C(=N)N)cc2O)cc1` [HYDROXYSTILBAMIDINE], the “log(activity)” value is reported as 1.85. In the case of `N=C(N)NCCCCCCCCCCNC(=N)N` [SYNTHALIN], the “log(activity)” value is reported as 2.11. With `N=C(N)N/N=C/CCC/C=N/NC(=N)N` the “log(activity)” value was under 1.4. With `Cl.N=C(N)N/N=C/c1ccc(-c2ccc(/C=N/NC(=N)N)cc2)cc1` the “log(activity)” value was 1.63. In the case of `C/C(=N\NC(=N)N)c1ccc(NC(=O)Nc2ccc(/C(C)=N/NC(=N)N)cc2)cc1`, the “log(activity)” value is reported as 2.47. In the case of `CC(/C=N/NC(=N)N)=N\NC(=N)N` [MITOGUAZONE], the “log(activity)” value is reported as 2. For `C/C(=N\NC(=N)N)c1ccc(NC(=S)Nc2ccc(/C(C)=N/NC(=N)N)cc2)cc1`, the “log(activity)” value was 1.97. For `CC(=N\NC(=N)N)/C(C)=N/NC(=N)N`, the “log(activity)” value was under 1.4. For `CC(/C=N/N(C)C(=N)N)=N\N(C)C(=N)N`, the “log(activity)” value was under 1.4. For `C/C(=N\NC(=N)N)c1ccc(NC(=N)Nc2ccc(/C(C)=N/NC(=N)N)cc2)cc1`, the “log(activity)” value was 1.82. For `CNC(=N)N/N=C/C(C)=N/NC(=N)NC`, the “log(activity)” value was under 1.4. With `CCC(/C=N/NC(=N)N)=N\NC(=N)N.Cl` the “log(activity)” value was under 1.4. With `N=C(N)NN=C1C=CC(=NNC(=N)N)C=C1` the “log(activity)” value was under 1.4.

System: L1210
Test: Anti-leukemic activity against mouse L1210 cells allografted in ip dosed DBA2 mouse assessed as optimum drug dose required for the effect administered qd for 1 to 4 days
Type: functional
For `N=C(N)N/N=C/c1ccc(NC(=O)Nc2ccc(/C=N/NC(=N)N)cc2)cc1`, the log optimum dose was 1.48. With `C/C(=N\NC(=N)N)c1cccc(NC(=O)Nc2cccc(/C(C)=N/NC(=N)N)c2)c1` the log optimum dose was 1.48. With `Cl.N=C(N)N/N=C/c1ccc(/C=N/NC(=N)N)cc1` the log optimum dose was 1.6. With `N=C(N)N/N=C/C/C=N/NC(=N)N` the log optimum dose was 2.3. Work on `N=C(N)c1ccc(/C=C/c2ccc(C(=N)N)cc2O)cc1` [HYDROXYSTILBAMIDINE] yielded a log optimum dose of 1.87. For `N=C(N)NCCCCCCCCCCNC(=N)N` [SYNTHALIN], the log optimum dose was 0.6. For `N=C(N)N/N=C/CCC/C=N/NC(=N)N`, the log optimum dose was 1.87. For `Cl.N=C(N)N/N=C/c1ccc(-c2ccc(/C=N/NC(=N)N)cc2)cc1`, the log optimum dose was 1.3. Compound `C/C(=N\NC(=N)N)c1ccc(NC(=O)Nc2ccc(/C(C)=N/NC(=N)N)cc2)cc1` has a log optimum dose of 1.4. `CC(/C=N/NC(=N)N)=N\NC(=N)N` [MITOGUAZONE] showed a log optimum dose of 1.7. `C/C(=N\NC(=N)N)c1ccc(NC(=S)Nc2ccc(/C(C)=N/NC(=N)N)cc2)cc1` gave a log optimum dose of 1.4. Compound `CC(=N\NC(=N)N)/C(C)=N/NC(=N)N` has a log optimum dose of 2.18. For `CC(/C=N/N(C)C(=N)N)=N\N(C)C(=N)N`, the log optimum dose was 2.18. `C/C(=N\NC(=N)N)c1ccc(NC(=N)Nc2ccc(/C(C)=N/NC(=N)N)cc2)cc1` showed a log optimum dose of 0.7. For `CNC(=N)N/N=C/C(C)=N/NC(=N)NC`, the log optimum dose was 2.3. `CCC(/C=N/NC(=N)N)=N\NC(=N)N.Cl` showed a log optimum dose of 2. `N=C(N)NN=C1C=CC(=NNC(=N)N)C=C1` showed a log optimum dose of 1.88.

System: not listed separately
Test: Binding affinity to DNA (unknown origin) assessed as decrease in velocity of L1210 DNA-dependent DNA polymerase reaction
Work on `N=C(N)N/N=C/c1ccc(NC(=O)Nc2ccc(/C=N/NC(=N)N)cc2)cc1` yielded a logIC50 of 1.95. Work on `C/C(=N\NC(=N)N)c1cccc(NC(=O)Nc2cccc(/C(C)=N/NC(=N)N)c2)c1` yielded a logIC50 of 1.6. `Cl.N=C(N)N/N=C/c1ccc(/C=N/NC(=N)N)cc1` gave a logIC50 of 1.9. `N=C(N)N/N=C/C/C=N/NC(=N)N` gave a logIC50 of over 3. In the case of `N=C(N)c1ccc(/C=C/c2ccc(C(=N)N)cc2O)cc1` [HYDROXYSTILBAMIDINE], the logIC50 is reported as 1.6. Compound `N=C(N)NCCCCCCCCCCNC(=N)N` [SYNTHALIN] has a logIC50 of over 3. In the case of `N=C(N)N/N=C/CCC/C=N/NC(=N)N`, the logIC50 is reported as over 3. `Cl.N=C(N)N/N=C/c1ccc(-c2ccc(/C=N/NC(=N)N)cc2)cc1` gave a logIC50 of 1.6. For `C/C(=N\NC(=N)N)c1ccc(NC(=O)Nc2ccc(/C(C)=N/NC(=N)N)cc2)cc1`, the logIC50 was 1.95. `CC(/C=N/NC(=N)N)=N\NC(=N)N` [MITOGUAZONE] gave a logIC50 of 2.85. Work on `C/C(=N\NC(=N)N)c1ccc(NC(=S)Nc2ccc(/C(C)=N/NC(=N)N)cc2)cc1` yielded a logIC50 of 2.11. `CC(=N\NC(=N)N)/C(C)=N/NC(=N)N` showed a logIC50 of 2.7. `CC(/C=N/N(C)C(=N)N)=N\N(C)C(=N)N` showed a logIC50 of over 3. In the case of `C/C(=N\NC(=N)N)c1ccc(NC(=N)Nc2ccc(/C(C)=N/NC(=N)N)cc2)cc1`, the logIC50 is reported as 1.6. `CNC(=N)N/N=C/C(C)=N/NC(=N)NC` gave a logIC50 of 2.81. `CCC(/C=N/NC(=N)N)=N\NC(=N)N.Cl` showed a logIC50 of 2.87. `N=C(N)NN=C1C=CC(=NNC(=N)N)C=C1` showed a logIC50 of 2.85.

System: not listed separately
Test: Displacement of ethidium from poly[d(A-T)]-poly[d(A-T)] DNA (unknown origin) by fluorimetric assay
Outline: (§1)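 Relative binding to the synthetic duplex polymers was measured as fluorimetric displacement of bound ethidium, following the method of the earlier studies. Compounds were made up as 2 mM aqueous stock solutions, either from weighed salts or, where material was scarce, with the concentration set from published UV absorbance data before final dilution.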
`N=C(N)N/N=C/c1ccc(NC(=O)Nc2ccc(/C=N/NC(=N)N)cc2)cc1` gave a C50 of 0.3 µM. With `C/C(=N\NC(=N)N)c1cccc(NC(=O)Nc2cccc(/C(C)=N/NC(=N)N)c2)c1` the C50 was 0.42 µM. `Cl.N=C(N)N/N=C/c1ccc(/C=N/NC(=N)N)cc1` showed a C50 of 2.9 µM. With `N=C(N)c1ccc(/C=C/c2ccc(C(=N)N)cc2O)cc1` [HYDROXYSTILBAMIDINE] the C50 was 1.2 µM. Compound `N=C(N)NCCCCCCCCCCNC(=N)N` [SYNTHALIN] has a C50 of 127 µM. With `N=C(N)N/N=C/CCC/C=N/NC(=N)N` the C50 was 70 µM. `Cl.N=C(N)N/N=C/c1ccc(-c2ccc(/C=N/NC(=N)N)cc2)cc1` showed a C50 of 0.14 µM. Work on `C/C(=N\NC(=N)N)c1ccc(NC(=O)Nc2ccc(/C(C)=N/NC(=N)N)cc2)cc1` yielded a C50 of 0.43 µM. Compound `CC(/C=N/NC(=N)N)=N\NC(=N)N` [MITOGUAZONE] has a C50 of 34 µM. `C/C(=N\NC(=N)N)c1ccc(NC(=S)Nc2ccc(/C(C)=N/NC(=N)N)cc2)cc1` gave a C50 of 1.2 µM. `CC(=N\NC(=N)N)/C(C)=N/NC(=N)N` showed a C50 of 14 µM. With `CC(/C=N/N(C)C(=N)N)=N\N(C)C(=N)N` the C50 was 103 µM. `C/C(=N\NC(=N)N)c1ccc(NC(=N)Nc2ccc(/C(C)=N/NC(=N)N)cc2)cc1` showed a C50 of 0.08 µM. `CNC(=N)N/N=C/C(C)=N/NC(=N)NC` showed a C50 of 27 µM. `CCC(/C=N/NC(=N)N)=N\NC(=N)N.Cl` showed a C50 of 112 µM. Compound `N=C(N)NN=C1C=CC(=NNC(=N)N)C=C1` has a C50 of 22 µM.

System: not listed separately
Test: Displacement of ethidium from poly[d(G-C)]-poly[d(G-C)] DNA (unknown origin) by fluorimetric assay
Outline: as §1
For `N=C(N)N/N=C/c1ccc(NC(=O)Nc2ccc(/C=N/NC(=N)N)cc2)cc1`, the C50 was 0.69 µM. In the case of `C/C(=N\NC(=N)N)c1cccc(NC(=O)Nc2cccc(/C(C)=N/NC(=N)N)c2)c1`, the C50 is reported as 1.6 µM. For `Cl.N=C(N)N/N=C/c1ccc(/C=N/NC(=N)N)cc1`, the C50 was 7.6 µM. In the case of `N=C(N)c1ccc(/C=C/c2ccc(C(=N)N)cc2O)cc1` [HYDROXYSTILBAMIDINE], the C50 is reported as 6.7 µM. In the case of `N=C(N)NCCCCCCCCCCNC(=N)N` [SYNTHALIN], the C50 is reported as 191 µM. Work on `N=C(N)N/N=C/CCC/C=N/NC(=N)N` yielded a C50 of 81 µM. `Cl.N=C(N)N/N=C/c1ccc(-c2ccc(/C=N/NC(=N)N)cc2)cc1` showed a C50 of 1 µM. With `C/C(=N\NC(=N)N)c1ccc(NC(=O)Nc2ccc(/C(C)=N/NC(=N)N)cc2)cc1` the C50 was 1.3 µM. `CC(/C=N/NC(=N)N)=N\NC(=N)N` [MITOGUAZONE] showed a C50 of 128 µM. `C/C(=N\NC(=N)N)c1ccc(NC(=S)Nc2ccc(/C(C)=N/NC(=N)N)cc2)cc1` gave a C50 of 3.4 µM. In the case of `CC(=N\NC(=N)N)/C(C)=N/NC(=N)N`, the C50 is reported as 51 µM. For `CC(/C=N/N(C)C(=N)N)=N\N(C)C(=N)N`, the C50 was 379 µM. For `C/C(=N\NC(=N)N)c1ccc(NC(=N)Nc2ccc(/C(C)=N/NC(=N)N)cc2)cc1`, the C50 was 0.2 µM. Work on `CNC(=N)N/N=C/C(C)=N/NC(=N)NC` yielded a C50 of 111 µM. `CCC(/C=N/NC(=N)N)=N\NC(=N)N.Cl` showed a C50 of 248 µM. Work on `N=C(N)NN=C1C=CC(=NNC(=N)N)C=C1` yielded a C50 of 200 µM.
